Calls of active or inactive are those of the source.
What was measured:
[1] = test system: Rattus norvegicus; assay: Inhibition of total plasma cholinesterase in rat at 32 mg/kg, po measured 60 mins post dose; assay type: functional; conditions: 1 h
Outline: (§1)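 Rats given oral saline solutions of compound at the maximum tolerated or highest tested dose; sacrificed 60 min post-dose, blood collected and processed, plasma ChE activity measured spectrophotometrically (Ellman-type). n = 4 rats per group; mean reported.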

[2] = organism: Homo sapiens; assay: Selectivity index, ratio of IC50 for purified human […] to IC50 for human recombinant AChE
Outline: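 Modified Ellman assay on recombinant human AChE and human serum-purified BuChE. Enzyme and inhibitor were preincubated 30 min at 25 °C in 10 mM Tris pH 8.0, then ATCh (0.3 mM) was added with DTNB (0.33 mM final). A405 was read for 5 min and initial rates compared to control. IC50s come from Dixon plots (≥5 inhibitor concentrations), triplicate, 2–3 independent runs. Selectivity is the ratio of the two IC50s.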

[3] = test system: Rattus norvegicus; assay: Inhibition of total brain cholinesterase activity in rat at 32 mg/kg, po measured 30 to 180 mins post dose; assay type: functional
Outline: (§2)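 Rats received oral saline solutions at the maximum tolerated or highest tested dose; after sacrifice, brain samples processed and total ChE activity determined spectrophotometrically versus control. n = 4 animals per group, mean given.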

[4] = target: Acetylcholinesterase (Homo sapiens) (UniProt P22303)
Chain of Acetylcholinesterase (Homo sapiens) (P22303 whole entry): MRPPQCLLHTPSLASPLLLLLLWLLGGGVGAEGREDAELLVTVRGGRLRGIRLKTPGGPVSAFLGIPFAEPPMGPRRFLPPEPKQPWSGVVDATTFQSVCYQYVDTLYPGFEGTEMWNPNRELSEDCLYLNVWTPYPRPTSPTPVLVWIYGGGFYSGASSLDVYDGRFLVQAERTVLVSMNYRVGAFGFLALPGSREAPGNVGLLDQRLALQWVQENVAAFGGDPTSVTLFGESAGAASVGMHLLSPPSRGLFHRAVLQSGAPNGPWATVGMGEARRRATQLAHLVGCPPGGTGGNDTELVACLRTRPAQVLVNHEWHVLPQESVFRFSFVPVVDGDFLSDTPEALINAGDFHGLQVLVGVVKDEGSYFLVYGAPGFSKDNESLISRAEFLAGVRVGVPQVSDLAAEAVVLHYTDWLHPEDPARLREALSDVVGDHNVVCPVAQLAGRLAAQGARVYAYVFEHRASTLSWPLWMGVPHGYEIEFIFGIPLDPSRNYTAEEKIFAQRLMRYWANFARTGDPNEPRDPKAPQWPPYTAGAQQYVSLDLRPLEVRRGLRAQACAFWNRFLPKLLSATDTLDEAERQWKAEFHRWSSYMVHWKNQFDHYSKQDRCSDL

[5] = test system: Rattus norvegicus; assay: Memory enhancing effect in rat Scopolamine passive avoidance model assessed as reversal of Scopolamine-induced amnesia by measuring step-through latencies at 12 mg/kg, ip compound administered 30 mins before training and Scopolamine added 40 mins before training; assay type: functional, organism-based; set-up: dose 12 mg/kg
Outline: (§3)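 Passive avoidance in rats: scopolamine hydrobromide 0.2 mg/kg sc 40 min before training; saline or compound ip 30 min before training. Retention test 24 h later, identical to training but without foot-shock or drug; latency to enter dark chamber recorded.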

[6] = test system: Rattus norvegicus; assay: Inhibition of cholinesterase activity in rat assessed as reconstituted enzyme-mediated release of amphetamine in to plasma at 64 mg/kg, po measured 1 hr post dose; assay type: functional
Outline: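 Rats dosed orally with test compound in saline; plasma collected 1 h post-dose and amphetamine content quantified by LC/MS/MS.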

[7] = test system: Rattus norvegicus; assay: Inhibition of total plasma cholinesterase in rat at >100 mg/kg, po measured 60 mins post dose; assay type: functional; outline: as §1
[8] = test system: Rattus norvegicus; assay: Toxicity in rat assessed as locomotor stimulation at 100 mg/kg, po; assay type: organism-based; set-up: dose 100 mg/kg, route oral; conditions: in vivo
Outline: (§4)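 Rats dosed orally and observed for cholinergic signs (salivation, lacrimation, fasciculations, diarrhea, seizures) and overt behaviour including locomotor stimulation. MTD defined as the dose giving clear, reversible, non-life-threatening cholinergic effects.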

[9] = test system: Rattus norvegicus; assay: Inhibition of total brain cholinesterase activity in rat at >100 mg/kg, po measured 30 to 180 mins post dose; assay type: functional; outline: as §2
[10] = test system: Rattus norvegicus; assay: Memory enhancing effect in rat Scopolamine passive avoidance model assessed as reversal of Scopolamine-induced amnesia by measuring step-through latencies at 8 mg/kg, ip compound administered 30 mins before training and Scopolamine added 40 mins before training; assay type: functional, organism-based; set-up: dose 8 mg/kg; outline: as §3
[11] = test system: Rattus norvegicus; assay: Inhibition of total brain cholinesterase activity in rat at 10 mg/kg, po measured 30 to 180 mins post dose; assay type: functional; outline: as §2
[12] = test system: Rattus norvegicus; assay: Inhibition of total plasma cholinesterase in rat at 10 mg/kg, po measured 60 mins post dose; assay type: functional; conditions: 1 h; outline: as §1
[13] = target: Cholinesterase (Homo sapiens, UniProt P06276); assay: Inhibition of purified human plasma BuChE preincubated for 30 mins before DTNB substrate addition by spectrophotometric assay based Ellman's method
Chain of Cholinesterase (P06276 whole entry): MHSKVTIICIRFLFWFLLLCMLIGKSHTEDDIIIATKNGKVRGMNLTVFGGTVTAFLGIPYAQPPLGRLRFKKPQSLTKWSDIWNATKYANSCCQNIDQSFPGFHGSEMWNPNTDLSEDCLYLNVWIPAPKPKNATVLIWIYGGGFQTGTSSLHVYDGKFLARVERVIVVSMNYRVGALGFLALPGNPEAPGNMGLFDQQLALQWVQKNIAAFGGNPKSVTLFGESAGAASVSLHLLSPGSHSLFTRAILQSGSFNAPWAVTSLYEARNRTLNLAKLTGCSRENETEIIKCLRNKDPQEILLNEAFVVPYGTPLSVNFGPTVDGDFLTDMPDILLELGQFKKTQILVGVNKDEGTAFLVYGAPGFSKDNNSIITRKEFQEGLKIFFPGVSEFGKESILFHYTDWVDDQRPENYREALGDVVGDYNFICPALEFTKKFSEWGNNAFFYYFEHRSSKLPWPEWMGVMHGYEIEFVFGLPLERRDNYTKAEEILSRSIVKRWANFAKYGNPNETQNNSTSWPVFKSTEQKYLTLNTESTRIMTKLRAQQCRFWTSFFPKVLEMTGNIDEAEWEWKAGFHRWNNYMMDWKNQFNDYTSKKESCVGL
Outline: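 Enzyme: human BuChE purified from serum. Modified Ellman assay. Inhibitor preincubated with enzyme 30 min at 25 °C in 10 mM Tris pH 8.0, then acetylthiocholine (0.3 mM) added; DTNB 0.33 mM final. At least five inhibitor levels plotted as Dixon plot; IC50 from x-intercept. Triplicates, two or three independent experiments.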

[14] = Toxicity in po dosed rat assessed as maximum tolerated dose at which reversible and non-life threatening cholinergic effect observed; assay type: organism-based; conditions: in vivo; outline: as §4
[15] = test system: Rattus norvegicus; assay: Inhibition of total plasma cholinesterase in rat at >64 mg/kg, po measured 60 mins post dose; assay type: functional; outline: as §1
[16] = test system: Rattus norvegicus; assay: Inhibition of total brain cholinesterase activity in rat at >64 mg/kg, po measured 30 to 180 mins post dose; assay type: functional; outline: as §2
[17] = test system: Rattus norvegicus; assay: Inhibition of total brain cholinesterase activity in rat at 5 mg/kg, po measured 30 to 180 mins post dose; assay type: functional
Outline: (§5)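 Oral dosing in saline to rats; animals sacrificed at 30, 60 and 180 min; plasma and brain processed and ChE activity read spectrophotometrically. Value is mean of the three time points; n = 4 rats per group.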

[18] = test system: Rattus norvegicus; assay: Toxicity in rat assessed as induction of diarrhea incidence at 5 mg/kg, po; assay type: organism-based; set-up: dose 5 mg/kg, route oral; conditions: in vivo; outline: as §4
[19] = test system: Rattus norvegicus; assay: Toxicity in rat assessed as induction of seizures incidence at 5 mg/kg, po; assay type: organism-based; set-up: dose 5 mg/kg, route oral; conditions: in vivo; outline: as §4
[20] = test system: Rattus norvegicus; assay: Toxicity in rat assessed as induction of severe fasciculation, salivation and lacrimation incidence at 5 mg/kg, po; assay type: organism-based; set-up: dose 5 mg/kg, route oral; conditions: in vivo; outline: as §4
[21] = test system: Rattus norvegicus; assay: Inhibition of total plasma cholinesterase in rat at 5 mg/kg, po measured 30 to 180 mins post dose; assay type: functional; outline: as §5

C[C@H](Cc1ccccc1)NC(=O)Oc1cccc([C@H](C)N(C)C)c1
inhibition in vivo at 32 mg/kg [1]: 26% | Ratio IC50 [2]: 1 | inhibition in vivo at 32 mg/kg [3]: 25% | T1/2 [4]: 12 h

C[C@@H](Cc1ccccc1)NC(=O)Oc1cccc([C@H](C)N(C)C)c1.Cl
inhibition [5]: Active | Activity [6]: 17 ng/mL | inhibition (INH) [7]: 59% | Ratio IC50 [2]: 14 | Activity [8]: Non-toxic | inhibition (INH) [9]: 72% | inhibition [10]: Active | T1/2 [4]: 1.2 h

C[C@H](Cc1ccccc1)N(C)C(=O)Oc1cccc([C@H](C)N(C)C)c1.Cl
inhibition in vivo at 10 mg/kg [11]: 64% | inhibition in vivo at 10 mg/kg [12]: 45% | IC50 [13]: 24.4 µM | MTD [14]: 10 mg/kg | T1/2 [4]: > 24 h

C[C@@H](c1cccc(OC(=O)N(C)[C@@H](C)Cc2ccccc2)c1)N(C)C.Cl
inhibition (INH) [15]: 50% | inhibition (INH) [16]: 50% | T1/2 [4]: > 24 h

CCN(C)C(=O)Oc1cccc([C@H](C)N(C)C)c1 [RIVASTIGMINE]
inhibition in vivo at 5 mg/kg [17]: 56% | Activity [18]: Toxic | Activity [19]: Toxic | Activity [20]: Toxic | inhibition in vivo at 5 mg/kg [21]: 39% | T1/2 [4]: > 24 h

Source: ChEMBL document CHEMBL1781878, “Novel carbamate cholinesterase inhibitors that release biologically active amines following enzyme inhibition” (Bioorg Med Chem Lett, 2009)
